Experimental data gathered from unrelated publications.
Compare with care: the assays were run in different laboratories.
Target: Serine/threonine-protein kinase Sgk1 (SGK1, Homo sapiens, UniProt O00141)
Residues used in one study (O00141 1-431): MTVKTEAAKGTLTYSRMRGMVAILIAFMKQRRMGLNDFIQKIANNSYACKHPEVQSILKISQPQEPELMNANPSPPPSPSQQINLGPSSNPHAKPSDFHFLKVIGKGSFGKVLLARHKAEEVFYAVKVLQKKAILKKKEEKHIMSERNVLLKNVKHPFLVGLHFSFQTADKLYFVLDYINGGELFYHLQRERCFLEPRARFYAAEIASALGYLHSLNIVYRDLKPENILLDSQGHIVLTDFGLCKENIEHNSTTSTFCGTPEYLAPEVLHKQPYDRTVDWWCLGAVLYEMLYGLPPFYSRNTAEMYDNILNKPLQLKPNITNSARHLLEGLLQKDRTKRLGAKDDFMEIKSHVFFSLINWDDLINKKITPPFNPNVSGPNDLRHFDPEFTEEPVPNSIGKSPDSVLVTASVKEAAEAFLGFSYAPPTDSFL

With CNCc1ccccc1-c1csc([C@H](C)Nc2nc(C)nc3cc(OC)c(OC)cc23)c1 the remaining binding was 91% (cell-free assay; competition with immobilised ligand; 1 µM).
For COc1ccnn2ncc(-c3ccnc(N(C)C)n3)c12, the remaining binding was 80% (binding; 1 µM).
The remaining binding of Cc1cc(NC(=O)c2cccc(S(F)(F)(F)(F)F)c2)cc(-n2ccn3nc(-c4cccnc4)cc23)c1 is reported as 81.3% (cell-free assay; competition with immobilised ligand; 1 µM).
The remaining binding of Nc1ncc2c(n1)-c1c([nH]c3ccc(C#CC4CC4)cc13)CCCC2 is reported as 88% (binding; competition with immobilised ligand; 1 µM).
For CC(=O)N1CCC(c2ccc(C(=O)NC3=NCCN3)cc2C(F)(F)F)CC1, the remaining binding was 100% (cell-free assay; competition with immobilised ligand; 1 µM).
The remaining binding of O=C(Nc1c[nH]nc1C(=O)NC1CCNCC1)c1cc(F)cc(F)c1 is reported as 100% (binding; competition with immobilised ligand; 1 µM).
With O=C(NCCCN1CCOCC1)c1ccc(Nc2ncc(Cl)c(-c3ccc(Cl)s3)n2)cc1 the remaining binding was 5.8% (binding; competition with immobilised ligand; 1 µM).
O=C1NC(c2ccccn2)Sc2ccccc21 (stereo not shown) has a remaining binding of 87% (cell-free assay; competition with immobilised ligand; 1 µM).
The remaining binding of CN(C)c1ncc(F)c(-c2cnn3ncccc23)n1 is reported as 79% (binding; 1 µM).
COc1ncc2cc3ccccc3nc2c1C#N gave a remaining binding of 94% (cell-free assay; competition with immobilised ligand; 5 µM).
The remaining binding of CC1CCCN1c1nccc(-c2cnn3ncccc23)n1 (stereo not shown) is reported as 86% (binding; 1 µM).
With O=C(c1ccc(Nc2nccc(-c3cc4ccccc4s3)n2)cc1)N1CCC(N2CCCC2)CC1 the remaining binding was 1.1% (binding; competition with immobilised ligand; 1 µM).
c1cnn2ncc(-c3ccnc(N4CCC45COC5)n3)c2c1 gave a remaining binding of 55% (binding; 1 µM).
COc1cnc(Nc2cccc(S(N)(=O)=O)c2)nc1N1CCN(c2ccccc2)CC1 gave a remaining binding of 76% (binding; competition with immobilised ligand; 1 µM).
For O=C(c1ccc(Nc2ncc(Cl)c(-c3cc4ccccc4s3)n2)cc1)N1CCC(N2CCCC2)CC1, the remaining binding was 0.1% (binding; competition with immobilised ligand; 1 µM).
c1cncc(-c2cccc(Nc3nccc(NC4CCCCC4)n3)c2)c1 gave a remaining binding of 92% (binding; competition with immobilised ligand; 10 µM).
The remaining binding of N[C@@H]1CCN(c2nccc(-c3cnn4ncccc34)n2)C1 is reported as 100% (binding; 1 µM).
For CNC(=O)[C@@H]1CC[C@@H](n2c(-c3ccc4cnccc4c3)nc3ccc(C(=O)NCc4cccc(C(N)=O)c4)cc32)C1, the remaining binding was 94% (binding; competition with immobilised ligand; 1 µM).
For O=C(NCc1ncc(C(F)(F)F)cc1Cl)c1ccc2c(c1)C1(CCS(=O)(=O)CC1)[C@@H](C1CC1)N2S(=O)(=O)c1ccc(F)cc1, the remaining binding was 77% (cell-free assay; competition with immobilised ligand; 1 µM).
The remaining binding of C[C@@H]1CCN(c2nccc(-c3cnn4ncccc34)n2)C1 is reported as 58% (binding; 1 µM).
CCCCN(CCCC)C(=O)CN1C[C@@H](c2cc(OC)c3c(c2)OCO3)[C@H](C(=O)O)[C@H]1CC(C)(C)CCC gave a remaining binding of 77.6% (cell-free assay; competition with immobilised ligand; 1 µM).
For CN(c1nccc(-c2cnn3ncccc23)n1)C1CC1, the remaining binding was 100% (binding; 1 µM).
